Blank lines part the entries; values can stand above or below the compound they belong to. Activity calls are given as the source filed them. No cut-off for these calls is given here.
Tests used:
[1] = species: Rattus norvegicus; assay: Effect in the anti ovulatory assay (AOA) in rats expressed as no. of rats ovulating/No of rats treated at 250 mg; 4/4; assay type: functional
[2] = species: Rattus norvegicus; assay: Effect in the anti ovulatory assay (AOA) in rats expressed as no. of rats ovulating/No of rats treated at 1.0 mg; 1/8; assay type: functional
[3] = species: Rattus norvegicus; assay: Effect in the anti ovulatory assay (AOA) in rats expressed as no. of rats ovulating/No of rats treated at 0.5 mg; 4/4; assay type: functional
[4] = biological target: T1, Gonadotropin-releasing hormone receptor (Rattus norvegicus) (UniProt P30969); assay: In vitro potency to inhibit GnRH-mediated LH secretion by cultured pituitary cells relative to [Ac-delta-Pro1,DFpa2,DTrp36]GnRH.; assay type: functional, cell-based; details: Pituitary gland cell
T1 sequence (whole entry): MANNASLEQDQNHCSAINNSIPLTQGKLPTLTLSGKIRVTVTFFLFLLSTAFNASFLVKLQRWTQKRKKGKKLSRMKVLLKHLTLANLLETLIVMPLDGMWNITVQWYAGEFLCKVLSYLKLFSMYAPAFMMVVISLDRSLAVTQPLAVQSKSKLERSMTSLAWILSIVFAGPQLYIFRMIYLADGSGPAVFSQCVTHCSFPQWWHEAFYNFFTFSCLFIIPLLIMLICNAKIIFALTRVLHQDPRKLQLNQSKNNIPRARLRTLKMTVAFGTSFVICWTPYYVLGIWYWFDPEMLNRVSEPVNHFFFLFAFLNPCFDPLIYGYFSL
Method in brief: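 Dispersed rat pituitary cells in culture; antagonist inhibition of GnRH-stimulated LH secretion. Potency expressed relative to standard antagonist [Ac-Δ3Pro1,D4FPhe2,DTrp3,6]GnRH taken as 1.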

[5] = biological target: T1, Gonadotropin-releasing hormone receptor (Rattus norvegicus); assay: Duration of action, measured using castrated male rat assay to inhibit luteinizing hormone release.; fully active at 24 hr but not at 48 hr; assay type: functional
[6] = species: Rattus norvegicus; assay: Effect in the anti ovulatory assay (AOA) in rats expressed as no. of rats ovulating/No of rats treated at 1.0 mg; 2/9; assay type: functional
[7] = species: Rattus norvegicus; assay: Duration of action measured using castrated male rat assay to inhibit luteinizing hormone release.; In active at 24 hr; assay type: functional, organism-based
[8] = species: Rattus norvegicus; assay: Effect in the anti ovulatory assay (AOA) in rats expressed as no. of rats ovulating/No of rats treated at 2.5 mg; 3/3; assay type: functional
[9] = species: Rattus norvegicus; assay: Duration of action measured using castrated male rat assay to inhibit luteinizing hormone release.; fully active at 48 hr but not at 72 hr; assay type: functional
[10] = species: Rattus norvegicus; assay: Effect in the anti ovulatory assay (AOA) in rats expressed as no. of rats ovulating/No of rats treated at 0.5 mg; 3/4; assay type: functional
[11] = species: Rattus norvegicus; assay: Effect in the anti ovulatory assay (AOA) in rats expressed as no. of rats ovulating/No of rats treated at 1.0 mg; 5/8; assay type: functional
[12] = species: Rattus norvegicus; assay: Effect in the anti ovulatory assay (AOA) in rats expressed as no. of rats ovulating/No of rats treated at 1.0 mg; 4/6; assay type: functional
[13] = species: Rattus norvegicus; assay: Effect in the anti ovulatory assay (AOA) in rats expressed as no. of rats ovulating/No of rats treated at 2.5 mg; 2/8; assay type: functional
[14] = species: Rattus norvegicus; assay: Effect in the anti ovulatory assay (AOA) in rats expressed as no. of rats ovulating/No of rats treated at 1.0 mg; 11/15; assay type: functional

Compound: CC(=O)N[C@H](Cc1ccc2ccccc2c1)C(=O)N[C@H](Cc1ccc(Cl)cc1)C(=O)N[C@H](Cc1cccnc1)C(=O)N[C@@H](CO)C(=O)N[C@@H](Cc1ccc(NC(=O)Nc2cccc(Cl)c2)cc1)C(=O)N[C@H](Cc1ccc(NC(=O)Nc2cccc(Cl)c2)cc1)C(=O)N[C@@H](CC(C)C)C(=O)N[C@@H](CCCCNC(C)C)C(=O)N1CCC[C@H]1C(=O)N[C@H](C)N
No. of rats ovulated [1]: 4

Relative potency [4]: 0.4
Compound: CC(=O)N[C@H](Cc1ccc2ccccc2c1)C(=O)N[C@H](Cc1ccc(Cl)cc1)C(=O)N[C@H](Cc1cccnc1)C(=O)N[C@@H](CO)C(=O)N[C@@H](Cc1ccc(NC(=O)[C@@H](C)Nc2n[nH]c(N)n2)cc1)C(=O)N[C@H](Cc1ccc(NC(=O)[C@H](C)Nc2n[nH]c(N)n2)cc1)C(=O)N[C@@H](CC(C)C)C(=O)N[C@@H](CCCCNC(C)C)C(=O)N1CCC[C@H]1C(=O)N[C@H](C)N
No. of rats ovulated [2]: 1
No. of rats ovulated [3]: 4

Duration of action [5]: 24 h
Relative potency [4]: 1.9
Compound: CC(=O)N[C@H](Cc1ccc2ccccc2c1)C(=O)N[C@H](Cc1ccc(Cl)cc1)C(=O)N[C@H](Cc1cccnc1)C(=O)N[C@@H](CO)C(=O)N(C)[C@@H](Cc1ccc(Nc2n[nH]c(N)n2)cc1)C(=O)N[C@H](Cc1ccc(Nc2n[nH]c(N)n2)cc1)C(=O)N[C@@H](CC(C)C)C(=O)N[C@@H](CCCCNC(C)C)C(=O)N1CCC[C@H]1C(=O)N[C@H](C)N
No. of rats ovulated [6]: 2

Relative potency [4]: 0.36
Compound: CC(=O)NCCCC[C@H](NC(=O)[C@H](CO)NC(=O)[C@@H](Cc1cccnc1)NC(=O)[C@@H](Cc1ccc(Cl)cc1)NC(=O)[C@@H](Cc1ccc2ccccc2c1)NC(C)=O)C(=O)N[C@H](CCCCNC(C)=O)C(=O)N[C@@H](CC(C)C)C(=O)N[C@@H](CCCCNC(C)C)C(=O)N1CCC[C@H]1C(=O)N[C@H](C)N
Duration of action [7]: inactive
No. of rats ovulated [8]: 3

Relative potency [4]: 1.1
Compound: CC(=O)N[C@H](Cc1ccc2ccccc2c1)C(=O)N[C@H](Cc1ccc(Cl)cc1)C(=O)N[C@H](Cc1cccnc1)C(=O)N[C@@H](CO)C(=O)N[C@@H](Cc1ccc(NC(=O)CNc2n[nH]c(N)n2)cc1)C(=O)N[C@H](Cc1ccc(NC(=O)CNc2n[nH]c(N)n2)cc1)C(=O)N[C@@H](CC(C)C)C(=O)N[C@@H](CCCCNC(C)C)C(=O)N1CCC[C@H]1C(=O)N[C@H](C)N
Duration of action [9]: 48 h
No. of rats ovulated [10]: 3
No. of rats ovulated [11]: 5

Compound: CC(=O)N[C@@H](CC(N)=O)C(=O)Nc1ccc(C[C@H](NC(=O)[C@H](CO)NC(=O)[C@@H](Cc2cccnc2)NC(=O)[C@@H](Cc2ccc(Cl)cc2)NC(=O)[C@@H](Cc2ccc3ccccc3c2)NC(C)=O)C(=O)N[C@H](Cc2ccc(NC(=O)[C@@H](CC(N)=O)NC(C)=O)cc2)C(=O)N[C@@H](CC(C)C)C(=O)N[C@@H](CCCCNC(C)C)C(=O)N2CCC[C@H]2C(=O)N[C@H](C)N)cc1
No. of rats ovulated [12]: 4
No. of rats ovulated [13]: 2

Relative potency [4]: 0.65
Compound: CC(=O)N[C@H](Cc1ccc2ccccc2c1)C(=O)N[C@H](Cc1ccc(Cl)cc1)C(=O)N[C@H](Cc1cccnc1)C(=O)N[C@@H](CO)C(=O)N[C@@H](Cc1ccc(NC(=O)c2n[nH]c(N)n2)cc1)C(=O)N[C@H](Cc1ccc(NC(=O)c2n[nH]c(N)n2)cc1)C(=O)N[C@@H](CC(C)C)C(=O)N[C@@H](CCCCNC(C)C)C(=O)N1CCC[C@H]1C(=O)N[C@H](C)N
No. of rats ovulated [14]: 11
No. of rats ovulated [3]: 4
